Data on 18 compounds can be found in ChEMBL document CHEMBL1144887, “Indanylidenes. 1. Design and synthesis of (E)-2-(4,6-difluoro-1-indanylidene)acetamide, a potent, centrally acting muscle relaxant with antiinflammatory and analgesic activity” (J Med Chem, 2003).

Assay type in all cases: functional
Assay [1] has as its system Mus musculus. The assay can be described thus: Sedation caused by oral administration was estimated using rotarod (RR) assay. A digest of the protocol: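 Mouse rotorod test for sedation, oral dosing, generally at a minimum of three doses with N = 6 animals per dose group.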
Assay [2] relates to Mus musculus. Briefly: Effective dose required for muscle relaxation by intraperitoneal administration in mouse using Straub-tail (ST) assay. Conditions: for ED50: ip. A digest of the protocol:
(§1)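 Mouse morphine-induced Straub tail assay, scoring inhibition of sacro-coccygeus dorsalis contraction. Dosed ip or po, generally at a minimum of three doses with N = 6 animals per dose group.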

The species entered for assay [3] is Mus musculus. Briefly: Ratio of rotarod to Straub-tail activity, which indicates the dose exhibiting muscle relaxant activity versus that producing sedation. A digest of the protocol: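 Ratio of rotorod ED50 (po) to Straub tail ED50 (po), both measured in mice with oral dosing. Indicates separation between the muscle-relaxant dose and the sedating dose.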
For assay [4], the system named is Mus musculus. Briefly: Effective dose required for muscle relaxation by oral administration in mouse using Straub-tail (ST) assay. A digest of the protocol: as §1
In assay [5] the test system is Mus musculus. Briefly: (§2) Percent effect profile muscle relaxation at 100 mg/kg by intraperitoneal administration in mouse using Straub-tail (ST) assay. Particulars: ip. A digest of the protocol:
(§3)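 Mouse morphine-induced Straub tail assay, scoring inhibition of sacro-coccygeus dorsalis contraction. Single ip dose of 100 mg/kg; percent effect reported. Compounds above 50% inhibition were then tested orally.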

Assay [6] concerns Rattus norvegicus. The assay can be described thus: Antiinflammatory activity in edema by Carrageenan pleurisy assay by oral administration at 20 mg/kg. Put shortly: (§4)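 Rat carrageenan pleurisy, 3 h. Single oral dose of 20 mg/kg, with separate read-outs for pleural cell counts and edema as percent inhibition. Each compound tested two or three times; average variation approximately 10%.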

Assay [7] concerns Rattus norvegicus. The assay can be described thus: Antiinflammatory activity in cells by Carrageenan pleurisy assay by oral administration at 20 mg/kg. Put shortly:
as §4

Assay [8] concerns Rattus norvegicus. Briefly: Percent inhibition for analgesic activity by trypsin-induced hyperalgesia assay at 20 mg/kg by oral administration in rats. Put shortly: (§5)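 Rat trypsin-induced hyperalgesia (mild analgesia). Percent inhibition at a single oral dose of 20 mg/kg. Each compound tested two or three times; average variation approximately 5%.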
Assay [9] relates to Mus musculus. The assay is described as §2. Particulars: ip. A digest of the protocol:
as §3
This is another data set of the same source.

Assay [10] deals with Rattus norvegicus. The assay can be described thus: Effective dose required for analgesic activity by trypsin-induced hyperalgesia assay at 20 mg/kg by oral administration in rats. A digest of the protocol:
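Rat trypsin-induced hyperalgesia (mild analgesia) with oral dosing. ED50 reported in mg/kg po. Each compound tested two or three times; average variation approximately 5%.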

Assay [11] has as its system Rattus norvegicus. The assay can be described thus: Percent inhibition for analgesic activity by trypsin-induced hyperalgesia assay at 20 mg/kg by oral administration in rats. Put shortly:
as §5

One may read the ED50 as the dose at which the effect has come halfway, by size or by number of responders. A word on the inhibition in vivo: it is the relative decrease from the control value, in per cent. Read a low inhibition in vivo as a weak effect. Broadly, the Inhibition is the share of the control response that was lost under treatment. Lower therefore signals a weak effect.

`O=C(/C=C1\CCc2ccccc21)NC1CC1`: the ED50 in the assay with Mus musculus [1] was 235 mg/kg; in the assay on Mus musculus [2] it was 71 mg/kg; in the assay on Mus musculus [4], 150 mg/kg. The Ratio in the assay listed under Mus musculus [3] is 1.6.
On to `CCN(C)C(=O)/C=C1\CCc2c(F)cc(F)cc21`, for which the ED50 in the assay on Mus musculus [1] is 73 mg/kg; in the assay with Mus musculus [4], 56 mg/kg. Further, at 100 mg/kg the inhibition in vivo with Mus musculus [5] was 100%. Also, the Ratio in the assay listed under Mus musculus [3] worked out at 1.3.
Consider `O=C(/C=C1\CCc2ccc(F)cc21)NC1CC1`, for which the ED50 was 62 mg/kg with Mus musculus [1] and 66 mg/kg with Mus musculus [4]. Also, in the assay with Mus musculus [5], the inhibition in vivo at 100 mg/kg came out at 100%. In the assay listed under Mus musculus [3], the Ratio is 0.9. In addition, the inhibition in vivo at 20 mg/kg with Rattus norvegicus [6] is 7%; with Rattus norvegicus [7], 5%.
As for `CNC(=O)/C=C1\CCc2ccc(F)cc21`, the inhibition in vivo at 20 mg/kg in the assay on Rattus norvegicus [6] stood at 38%; in the assay on Rattus norvegicus [8], 58%; in the assay with Rattus norvegicus [7], 45%. Further, in the assay on Mus musculus [9], at 100 mg/kg the inhibition in vivo was 50%. The compound further yielded an ED50 in the assay with Rattus norvegicus [10] of 25 mg/kg.
As to `N#Cc1ccc2c(c1)/C(=C/C(N)=O)CC2`, at 20 mg/kg the inhibition in vivo in the assay with Rattus norvegicus [8] was 21%. Further, in the assay with Mus musculus [9], the ED50 was found to be 33 mg/kg.
Regarding `NC(=O)/C=C1\CCc2c(F)cccc21`, the ED50 is greater than 100 mg/kg in the assay on Mus musculus [4] and 13 mg/kg in the assay with Rattus norvegicus [10]. Moreover, the values for the inhibition in vivo at 20 mg/kg with Rattus norvegicus [6], with Rattus norvegicus [8] and with Rattus norvegicus [7] were 34%, 68% and 40%, respectively. In the assay on Mus musculus [9], this compound came in with an inhibition in vivo at 100 mg/kg of 63%.
Take `CN(C)C(=O)/C=C1\CCc2c(F)cc(F)cc21`: the ED50 was 100 mg/kg with Mus musculus [1] and 50 mg/kg in the assay on Mus musculus [4]. In addition, in the assay on Mus musculus [5], the inhibition in vivo at 100 mg/kg stood at 100%. Moreover, the Ratio in the assay filed under Mus musculus [3] came out at 2. This compound also had an inhibition in vivo at 20 mg/kg with Rattus norvegicus [11] of 75%.
`NC(=O)/C=C1\CCc2cc(F)cc(F)c21`: the ED50 with Mus musculus [1] is 81 mg/kg; in the assay with Mus musculus [4], 44 mg/kg; in the assay on Rattus norvegicus [10] it was 10 mg/kg. Moreover, in the assay filed under Mus musculus [3], the Ratio came to 1.8. Also, the inhibition in vivo at 20 mg/kg was 55% in the assay with Rattus norvegicus [6], 93% in the assay on Rattus norvegicus [8] and 54% in the assay on Rattus norvegicus [7]. The inhibition in vivo at 100 mg/kg in the assay with Mus musculus [9] worked out at 100%.
With `C/C(=C\C(=O)NC1CC1)c1cccc(F)c1`, the figures for the ED50 in the assay with Mus musculus [1], in the assay with Mus musculus [2] and with Mus musculus [4] were 71 mg/kg, 46 mg/kg and 122 mg/kg, respectively. Moreover, in the assay listed under Mus musculus [3], the Ratio is on record as 0.6.
Regarding `O=C(/C=C1\CCc2ccc(F)cc21)NC1CCC1`, the ED50 in the assay on Mus musculus [4] is greater than 100 mg/kg. For the same compound, the inhibition in vivo at 20 mg/kg in the assay with Rattus norvegicus [11] turned out to be 17%; in the assay with Rattus norvegicus [6] it was 0%; in the assay on Rattus norvegicus [7] it was 4%. Besides, at 100 mg/kg the inhibition in vivo with Mus musculus [9] was 100%.
On to `NC(=O)/C=C1\CCc2c1ccc(F)c2F`, for which the ED50 in the assay on Mus musculus [1] was 50 mg/kg; in the assay with Mus musculus [4] it was 45 mg/kg. The compound also yielded an inhibition in vivo at 100 mg/kg in the assay with Mus musculus [5] of 100%. For the same compound, the Ratio in the assay listed under Mus musculus [3] is 1.1. The inhibition in vivo at 20 mg/kg in the assay on Rattus norvegicus [6] was found to be 82%; in the assay on Rattus norvegicus [8] it was 41%; in the assay with Rattus norvegicus [7] it was 77%.
Consider `Cc1cccc2c1CC/C2=C\C(N)=O`, for which the Inhibition in the assay on Mus musculus [2] was found to be 100%. For the same compound, in the assay with Mus musculus [4], the ED50 was greater than 100 mg/kg. Moreover, the inhibition in vivo at 20 mg/kg in the assay with Rattus norvegicus [6] was determined as 13%; in the assay on Rattus norvegicus [8] it was 25%; in the assay on Rattus norvegicus [7], 15%.
Regarding `CC(C)NC(=O)/C=C1\CCc2c(F)cc(F)cc21`, the ED50 is 76 mg/kg in the assay with Mus musculus [1] and 50 mg/kg in the assay with Mus musculus [4]. In the assay on Mus musculus [5], this compound showed an inhibition in vivo at 100 mg/kg of 100%. In addition, the Ratio in the assay listed under Mus musculus [3] came out at 1.9.
`O=C(/C=C1\CCc2c1ccc(F)c2F)NC1CC1`: in the assay with Mus musculus [4], the ED50 is 62 mg/kg. Also, the inhibition in vivo at 20 mg/kg was determined as 27% with Rattus norvegicus [6], 11% in the assay on Rattus norvegicus [8] and 27% with Rattus norvegicus [7]. Besides, the inhibition in vivo at 100 mg/kg with Mus musculus [9] was found to be 100%.
Turning to `Cc1cccc2c1/C(=C/C(=O)NC1CC1)CC2`, in the assay with Mus musculus [5], the inhibition in vivo at 100 mg/kg was 17%. In the assay on Rattus norvegicus [11], this compound showed an inhibition in vivo at 20 mg/kg of 24%.
Take `CCNC(=O)/C=C1\CCc2ccc(F)cc21`: the ED50 in the assay with Mus musculus [1] was 136 mg/kg; with Mus musculus [4], 70 mg/kg. This compound showed an inhibition in vivo at 100 mg/kg with Mus musculus [5] of 100%. In addition, the Ratio in the assay filed under Mus musculus [3] stood at 1.9. Moreover, the figures for the inhibition in vivo at 20 mg/kg in the assay on Rattus norvegicus [6], in the assay on Rattus norvegicus [8] and in the assay with Rattus norvegicus [7] were 63%, 40% and 45%, respectively.
Consider `O=C(/C=C1\CCc2c(F)cc(F)cc21)NC1CC1`, for which the ED50 in the assay with Mus musculus [1] and with Mus musculus [4] was 62 mg/kg each time. The compound also displayed an inhibition in vivo at 100 mg/kg in the assay with Mus musculus [5] of 100%. For the same compound, the Ratio in the assay listed under Mus musculus [3] was 1. Besides, the inhibition in vivo at 20 mg/kg amounted to 28% in the assay with Rattus norvegicus [6] and 38% in the assay with Rattus norvegicus [7].
For the compound `CC(C)NC(=O)/C=C1\CCc2ccc(F)cc21`, the results for the ED50 in the assay on Mus musculus [1], in the assay with Mus musculus [4] and in the assay with Rattus norvegicus [10] were greater than 100 mg/kg, 96 mg/kg and 9 mg/kg, respectively. Also, the inhibition in vivo at 100 mg/kg in the assay on Mus musculus [5] was 100%. Also, the inhibition in vivo at 20 mg/kg in the assay with Rattus norvegicus [6] came out at 71%; in the assay with Rattus norvegicus [8], 83%; in the assay on Rattus norvegicus [7], 45%.
